Experimental data reported in ChEMBL document CHEMBL3421541, “Benzaldehyde Schiff bases regulation to the metabolism, hemolysis, and virulence genes expression in vitro and their structure-microbicidal activity relationship” (2015).
In brackets after ≈: the same amount, converted by molar mass. Activity calls are given as the source filed them.

Tests used:
Escherichia coli [1] = assay: Antibacterial activity against Escherichia coli assessed as lowest concentration required to reduce growth by 1% after 8 hrs by ELISA plate reader analysis relative to control; format: functional
Procedure, shortened: (§1)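 MBC was found by broth microdilution. Inocula of 1×10^5 CFU/mL in LB were shaken at 37 °C with a series of compound concentrations, then read at OD450. MBC was defined as the lowest concentration reducing growth by 1% versus the inoculum control. Three independent experiments were run.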

Escherichia coli [2] = assay: Antibacterial activity against Escherichia coli assessed as growth inhibition at 100 umol/L after 8 hrs by ELISA plate reader analysis relative to control; format: functional; details: read-out: GI
Procedure, shortened: (§2)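 Bacteria were seeded at 1×10^5 CFU/mL in LB, and compound was added to 100 µmol/L final. Compounds came from DMSO stock, with DMSO ≤1% (v/v) final. Cultures were shaken at 37 °C for 8 h and read at OD450. Inhibition % = (OD vehicle control − OD sample)/OD vehicle control × 100. Values are the mean of three independent experiments.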

Bacillus subtilis [3] = assay: Downregulation of yhdP gene expression in Bacillus subtilis at 50 umol/L after 8 hrs by semi-quantitative RT-PCR analysis relative to control; format: functional, organism-based
Procedure, shortened: (§3)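 B. subtilis ATCC 6051 at 2×10^7 CFU/mL in LB was exposed to 50 µmol/L compound, or LB alone, for 8 h at 37 °C. Total RNA was analysed by TaqMan real-time RT-PCR or semi-quantitative RT-PCR, normalised to 16sRNA. Fold change is versus time-matched medium-only cultures, with data pooled from three experiments.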

Bacillus subtilis [4] = assay: Downregulation of yugS gene expression in Bacillus subtilis at 50 umol/L after 8 hrs by semi-quantitative RT-PCR analysis relative to control; format: functional, organism-based; procedure, shortened: as §3
Bacillus subtilis [5] = assay: Downregulation of yhdT gene expression in Bacillus subtilis at 50 umol/L after 8 hrs by real-time RT-PCR analysis relative to control; format: functional, organism-based; procedure, shortened: as §3
Bacillus subtilis [6] = assay: Antibacterial activity against Bacillus subtilis assessed as lowest concentration required to reduce growth by 1% after 8 hrs by ELISA plate reader analysis relative to control; format: functional; procedure, shortened: as §1
Bacillus subtilis [7] = assay: Downregulation of yugS gene expression in Bacillus subtilis at 50 umol/L after 8 hrs by real-time RT-PCR analysis relative to control; format: functional, organism-based; procedure, shortened: as §3
Bacillus subtilis [8] = assay: Downregulation of yqhC gene expression in Bacillus subtilis at 50 umol/L after 8 hrs by real-time RT-PCR analysis relative to control; format: functional, organism-based; procedure, shortened: as §3
Bacillus subtilis [9] = assay: Downregulation of yhdP gene expression in Bacillus subtilis at 50 umol/L after 8 hrs by real-time RT-PCR analysis relative to control; format: functional, organism-based; procedure, shortened: as §3
Bacillus subtilis [10] = assay: Downregulation of yqhC gene expression in Bacillus subtilis at 50 umol/L after 8 hrs by semi-quantitative RT-PCR analysis relative to control; format: functional, organism-based; procedure, shortened: as §3
Bacillus subtilis [11] = assay: Downregulation of yqhB gene expression in Bacillus subtilis at 50 umol/L after 8 hrs by semi-quantitative RT-PCR analysis relative to control; format: functional, organism-based; procedure, shortened: as §3
Bacillus subtilis [12] = assay: Downregulation of yqhB gene expression in Bacillus subtilis at 50 umol/L after 8 hrs by real-time RT-PCR analysis relative to control; format: functional, organism-based; procedure, shortened: as §3
Bacillus subtilis [13] = assay: Downregulation of yhdT gene expression in Bacillus subtilis at 50 umol/L after 8 hrs by semi-quantitative RT-PCR analysis relative to control; format: functional, organism-based; procedure, shortened: as §3
Bacillus subtilis [14] = assay: Antibacterial activity against Bacillus subtilis assessed as growth inhibition at 100 umol/L after 8 hrs by ELISA plate reader analysis relative to control; format: functional; details: read-out: GI; procedure, shortened: as §2
Escherichia coli [15] = assay: Downregulation of IroD gene expression in Escherichia coli at 50 umol/L after 8 hrs by real-time RT-PCR analysis relative to control; format: functional, organism-based
Procedure, shortened: (§4)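 E. coli at 2×10^7 CFU/mL in LB was exposed to 50 µmol/L compound, or LB alone, for 8 h at 37 °C. Total RNA was then analysed by TaqMan real-time RT-PCR or semi-quantitative RT-PCR. Transcripts were normalised to gapA. Fold change is relative to time-matched medium-only cultures.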

Escherichia coli [16] = assay: Downregulation of acrA gene expression in Escherichia coli at 50 umol/L after 8 hrs by semi-quantitative RT-PCR analysis relative to control; format: functional, organism-based; procedure, shortened: as §4
Escherichia coli [17] = assay: Downregulation of tsh gene expression in Escherichia coli at 50 umol/L after 8 hrs by real-time RT-PCR analysis relative to control; format: functional, organism-based; procedure, shortened: as §4
Escherichia coli [18] = assay: Downregulation of IroD gene expression in Escherichia coli at 50 umol/L after 8 hrs by semi-quantitative RT-PCR analysis relative to control; format: functional, organism-based; procedure, shortened: as §4
Escherichia coli [19] = assay: Downregulation of acrA gene expression in Escherichia coli at 50 umol/L after 8 hrs by real-time RT-PCR analysis relative to control; format: functional, organism-based; procedure, shortened: as §4
Escherichia coli [20] = assay: Downregulation of tsh gene expression in Escherichia coli at 50 umol/L after 8 hrs by semi-quantitative RT-PCR analysis relative to control; format: functional, organism-based; procedure, shortened: as §4
Escherichia coli [21] = assay: Downregulation of cysB gene expression in Escherichia coli at 50 umol/L after 8 hrs by semi-quantitative RT-PCR analysis relative to control; format: functional, organism-based; procedure, shortened: as §4
Escherichia coli [22] = assay: Downregulation of cysB gene expression in Escherichia coli at 50 umol/L after 8 hrs by real-time RT-PCR analysis relative to control; format: functional, organism-based; procedure, shortened: as §4
Staphylococcus aureus [23] = assay: Upregulation of sbi gene expression in Staphylococcus aureus at 50 umol/L after 8 hrs by semi-quantitative RT-PCR analysis relative to control; format: functional, organism-based
Procedure, shortened: as §3, with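 “S. aureus” for “B. subtilis”, “25923” for “6051”, “gyrB.” for “16sRNA.”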

Staphylococcus aureus [24] = assay: Antibacterial activity against Staphylococcus aureus assessed as growth inhibition at 100 umol/L after 8 hrs by ELISA plate reader analysis relative to control; format: functional; details: read-out: GI; procedure, shortened: as §2
Staphylococcus aureus [25] = assay: Antibacterial activity against Staphylococcus aureus assessed as lowest concentration required to reduce growth by 1% after 8 hrs by ELISA plate reader analysis relative to control; format: functional; procedure, shortened: as §1
Staphylococcus aureus [26] = assay: Downregulation of mecA gene expression in Staphylococcus aureus at 50 umol/L after 8 hrs by real-time RT-PCR analysis relative to control; format: functional
Procedure, shortened: as §3, with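 “S. aureus” for “B. subtilis”, “25923” for “6051”, “gyrB.” for “16sRNA.”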

Staphylococcus aureus [27] = assay: Downregulation of mecA gene expression in Staphylococcus aureus at 50 umol/L after 8 hrs by semi-quantitative RT-PCR analysis relative to control; format: functional
Procedure, shortened: as §3, with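 “S. aureus” for “B. subtilis”, “25923” for “6051”, “gyrB.” for “16sRNA.”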

Staphylococcus aureus [28] = assay: Upregulation of hla gene expression in Staphylococcus aureus at 50 umol/L after 8 hrs by semi-quantitative RT-PCR analysis relative to control; format: functional, organism-based
Procedure, shortened: as §3, with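 “S. aureus” for “B. subtilis”, “25923” for “6051”, “gyrB.” for “16sRNA.”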

Staphylococcus aureus [29] = assay: Upregulation of sbi gene expression in Staphylococcus aureus at 50 umol/L after 8 hrs by real-time RT-PCR analysis relative to control; format: functional, organism-based
Procedure, shortened: as §3, with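 “S. aureus” for “B. subtilis”, “25923” for “6051”, “gyrB.” for “16sRNA.”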

Staphylococcus aureus [30] = assay: Upregulation of hla gene expression in Staphylococcus aureus at 50 umol/L after 8 hrs by real-time RT-PCR analysis relative to control; format: functional, organism-based
Procedure, shortened: as §3, with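 “S. aureus” for “B. subtilis”, “25923” for “6051”, “gyrB.” for “16sRNA.”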

For `CC1(C)S[C@@H]2[C@H](NC(=O)[C@H](N)c3ccccc3)C(=O)N2[C@H]1C(=O)O` [AMPICILLIN], the MBC (Escherichia coli [1]) was 1.8 µM (≈ 0.629 µg/mL) and the inhibition of growth at 100 µM (Escherichia coli [2]) was 99.3%.
`COc1ccc(CC(=O)N/N=C/c2cc([N+](=O)[O-])ccc2O)cc1` was tested, and the inhibition of growth at 100 µM (Escherichia coli [2]) was 5.57%.
For `O=C(COc1ccc(Cl)cc1)N/N=C/c1cc(Cl)ccc1O`, the Activity (Bacillus subtilis [3]) was “Active”, the Activity (Bacillus subtilis [4]) was “Active” and the Activity (Bacillus subtilis [5]) was “Active”. The MBC (Bacillus subtilis [6]) was 10.8 µM (≈ 3.66 µg/mL), the Activity (Bacillus subtilis [7]) was “Active” and the Activity (Bacillus subtilis [8]) was “Active”. The Activity (Bacillus subtilis [9]) was “Active”, the Activity (Bacillus subtilis [10]) was “Active” and the Activity (Bacillus subtilis [11]) was “Active”. For the same compound, the inhibition of growth at 100 µM (Escherichia coli [2]) was 3.08%, the Activity (Bacillus subtilis [12]) was “Active” and the Activity (Bacillus subtilis [13]) was “Active”. It also gave an inhibition of growth at 100 µM (Bacillus subtilis [14]) of 83.2%.
With `O=C(COc1ccc(Cl)cc1)N/N=C/c1cc(Br)ccc1O` the Activity (Escherichia coli [15]) was “Active”, the Activity (Escherichia coli [16]) was “Active” and the Activity (Escherichia coli [17]) was “Active”. The Activity (Escherichia coli [18]) was “Active”, the MBC (Escherichia coli [1]) was 18.4 µM (≈ 7.06 µg/mL) and the Activity (Escherichia coli [19]) was “Active”. For the same compound, the Activity (Escherichia coli [20]) was “Active”, the Activity (Escherichia coli [21]) was “Active” and the inhibition of growth at 100 µM (Escherichia coli [2]) was 73.2%. The Activity (Escherichia coli [22]) was “Active” and the inhibition of growth at 100 µM (Bacillus subtilis [14]) was 15.9%.
In the case of `O=C(N/N=C/c1cc([N+](=O)[O-])ccc1O)c1ccncc1`, the inhibition of growth at 100 µM (Escherichia coli [2]) is reported as 41.8%.
In the case of `O=C(COc1ccc(Cl)cc1)N/N=C/c1ccc(OCc2ccccc2)c(OCc2ccccc2)c1`, the Activity (Staphylococcus aureus [23]) is reported as “Active”, the inhibition of growth at 100 µM (Staphylococcus aureus [24]) is reported as 99.5% and the MBC (Staphylococcus aureus [25]) is reported as 1.4 µM (≈ 0.701 µg/mL). For the same compound, the inhibition of growth at 100 µM (Escherichia coli [2]) was 17.6%, the “fold change (FC)” value (Staphylococcus aureus [26]) was 2 and the “fold change (FC)” value (Staphylococcus aureus [27]) was 2. The Activity (Staphylococcus aureus [28]) was “Active”, the Activity (Staphylococcus aureus [29]) was “Active” and the Activity (Staphylococcus aureus [30]) was “Active”. It also gave an inhibition of growth at 100 µM (Bacillus subtilis [14]) of 6.21%.
`O=C(O)[C@H](Cc1ccc(O)cc1)/N=C/c1ccccc1O` was tested, and the Activity (Escherichia coli [15]) was “Active”, the Activity (Escherichia coli [17]) was “Active” and the Activity (Escherichia coli [18]) was “Active”. The MBC (Escherichia coli [1]) was 1.6 µM (≈ 0.456 µg/mL), the Activity (Escherichia coli [20]) was “Active” and the Activity (Escherichia coli [21]) was “Active”. The inhibition of growth at 100 µM (Escherichia coli [2]) was 96%, the Activity (Escherichia coli [22]) was “Active” and the inhibition of growth at 100 µM (Bacillus subtilis [14]) was 4.38%.
`CN[C@@H]1[C@H](O[C@H]2[C@H](O[C@H]3[C@H](O)[C@@H](O)[C@H](N=C(N)N)[C@@H](O)[C@@H]3N=C(N)N)O[C@@H](C)[C@]2(O)C=O)O[C@@H](CO)[C@H](O)[C@H]1O` [STREPTOMYCIN] gave an inhibition of growth at 100 µM (Staphylococcus aureus [24]) of 97%, an MBC (Bacillus subtilis [6]) of 2.1 µM (≈ 1.22 µg/mL) and an MBC (Staphylococcus aureus [25]) of 1.3 µM (≈ 0.756 µg/mL). It also gave an inhibition of growth at 100 µM (Bacillus subtilis [14]) of 94.1%.
In the case of `O=C(N/N=C/c1ccccc1O)c1ccccc1O`, the inhibition of growth at 100 µM (Escherichia coli [2]) is reported as 11.8%.
